Screening data deposited in PubChem BioAssay by The Scripps Research Institute Molecular Screening Center.
NS3 helicase inh = HCV NS3 helicase inhibition; NS3 helicase DNA unwinding, Cy5 molecular beacon fluorescence; 290,000 tested, 0.56% active; AID 1800; inhibition, % at 10.9 µM;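 active = inhibition above the mean of all tested compounds plus 3 SD, set per campaign, cut at about 35% in these data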;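 note: 0% = DMSO wells and 100% = thioflavine S control wells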
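Control set: DMSO versus 110 µM thioflavine S; Material: NS3 helicase fragment of HCV; Measured by: Cy5 fluorescence at 0 and 60 min, beacon hairpin quenching; Read-out basis: percent inhibition from t60/t0 fluorescence ratio; Times: reaction time 60 min, 25 °C; Repeats: single replicate; Compound dosing: single dose, 10.9 µM nominal final, DMSO 0.8% final.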
ZTA counter = ZTA (EBV) inhibition in EBNA-1 counter-screen | P03206 | ZTA-DNA binding, fluorescence polarization | inhibition, % at 11 µM | 320,000 tested, 0.15% active | AID 2234; in the data active = inhibition above about 33%
Target sequence (P03206 whole entry, looked up): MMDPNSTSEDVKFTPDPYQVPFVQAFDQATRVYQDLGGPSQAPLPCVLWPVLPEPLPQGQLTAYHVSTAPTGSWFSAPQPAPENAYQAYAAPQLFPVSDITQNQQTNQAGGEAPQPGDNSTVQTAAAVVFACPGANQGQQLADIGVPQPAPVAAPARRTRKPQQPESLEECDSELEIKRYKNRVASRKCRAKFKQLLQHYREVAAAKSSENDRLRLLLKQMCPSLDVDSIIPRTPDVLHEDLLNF
EBNA-1 inhibitor = blocks EBNA-1 binding to DNA; EBNA-1 DNA binding, fluorescence polarization; inhibition, % at 14.8 µM; AID 1950; 300,000 tested, 0.34% active; in the data active = inhibition above about 28%
core dimer inh = blocks dimerization of HCV core protein. TR-FRET GST/Flag-core106 dimerization, 1536-well. inhibition, % at 5 µM. AID 1899. 300,000 tested, 0.33% active;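 active = inhibition above the mean of all tested compounds plus 3 SD, set per screening campaign, cut at about 45% in these data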
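Test system: GST/Flag-tagged HCV core106 proteins; Medium: KF-containing HEPES buffer, pH 7.45, DTT, CHAPS, BSA; Times: compound-protein-antibody incubation 4 h at 22.5 °C; Detection: TR-FRET 671 and 617 nm emission; Benchmarks: wells lacking GST-core106 and wells with excess unlabelled core106.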
NS3 hel confirm = confirmation of Hepatitis C virus NS3 helicase inhibitors; inhibition, % at 10.9 µM; 1,600 tested, 31% active; shares compounds with NS3 helicase inh; AID 1943; NS3 helicase DNA unwinding, Cy5 molecular beacon fluorescence;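 active = inhibition above the mean of all tested compounds plus 3 SD, cutoff set per campaign, cut at about 36% in these data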
DNA FID counter = intercalator displacement, NS3 helicase counter-screen; AID 1945; inhibition, % at 7.9 µM; shares compounds with NS3 helicase inh; DNA fluorescent intercalator displacement, fluorescence; 1,600 tested, 4% active; in the data active = inhibition above about 37%;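 note: 0% = vehicle and 100% = reference compound; higher means more displacement of ethidium bromide from the DNA hairpin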
DNA FID DR = displaces fluorescent intercalator from DNA, HCV helicase counter-screen. shares compounds with NS3 helicase inh. fluorescent intercalator displacement from DNA, fluorescence. IC50, µM. 120 tested, under 10 active. AID 2172; call rule not given here
* marks the source's active call; other numbers are inactive results; . = no result given. Only some compounds are listed: those with a hit (about 1.2% of all), similar ones and a draw of the others.

SMILES	NS3 helicase inh	ZTA counter	EBNA-1 inhibitor	core dimer inh	NS3 hel confirm	DNA FID counter	others
O=C(Nc1nc(-c2ccco2)c(-c2ccco2)s1)C1CCC1	58*	13	1	8	47*	19	DNA FID DR=>79
CC(=O)C1=C(O)C(=O)N(c2cc(C(C)(C)C)on2)C1c1ccc(Br)cc1 (stereo not drawn)	38*	4	-5	5	68*	-12
COc1ccc(OCCN(C)C(=O)c2cccc(S(=O)(=O)N(C)c3ccccc3)c2)cc1	.	-3	.	.	.	.
CCCCCCOc1ccc(C(=O)O)cc1C#N	38*	0	14	1	16	-8
Cc1ccc2[nH]c(=O)c(CN(Cc3ccco3)C(=O)CN3CCCC(C)C3)cc2c1 (stereo not drawn)	1	6	0	-5	.	.
Cc1c(Cl)cccc1NC(=O)CSc1sc2c(O)cc(=O)[nH]c2c1C#N	37*	7	-6	8	-9	8
Cc1ccc(S(=O)(=O)NC(=O)N(CCC#N)Cc2ccccc2)cc1	0	-3	1	4	.	.
COc1ccc(C(=O)COC(=O)c2cnc(C)cn2)c(OC)c1	.	-1	7	4	.	.
Cc1cc(Cl)cc(Cl)c1OCCN1CCCC1	-3	7	6	6	.	.
COc1ccc(-c2csc(NC(=S)NC(=O)c3cccs3)n2)cc1OC	-6	.	.	.	.	.
O=C(Cn1c(=O)n(Cc2ccco2)c(=O)c2c3c(sc21)CCCC3)Nc1ccccc1	47*	5	-10	48*	5	7
CN(C)/C=C/C(=O)/C=C/c1cn(-c2ncc(C(F)(F)F)cc2Cl)c2ccccc12	28	-3	-3	58*	.	.
Cc1cccc(N2C(=O)C(O)=C(C(=O)c3cccs3)C2c2ccc(C(C)C)cc2)n1 (stereo not drawn)	55*	5	12	20	78*	-10	DNA FID DR=>79
COc1ccc(NC(=O)CC(C)NCCCN2CCCC2=O)cc1 (stereo not drawn)	0	2	12	4	.	.
O=C(O)c1cccc(NC(=S)NC(=O)c2ccc3ccccc3c2)c1	41*	1	15	4	58*	-7
CN(CCC#N)C(=O)COC(=O)c1c2c(nc3ccccc13)/C(=C/c1ccco1)CC2	77*	-2	11	53*	-1	3
C=CCNc1nc2ccccc2nc1NS(=O)(=O)c1ccc(Cl)cc1	36*	-10	-4	2	32	-25
Cc1ccc2c(c1)NC(C(C)(C)C)CO2 (stereo not drawn)	85*	-15	-5	-3	-2	15
COc1ccc2cc3c(N)nn(C(=O)c4ccccc4[N+](=O)[O-])c3nc2c1	-6	5	-1	-6	.	.
Cc1cc(C(=O)CSc2nnc(-c3cccs3)n2Cc2ccccc2)c(C)n1C	-16	6	1	17	.	.
O=C(NCC(c1ccco1)N1CCCC1)c1cc2cc(Cl)ccc2o1 (stereo not drawn)	.	-10	.	.	.	.
CCOc1ccc(CN2C(=O)c3ccccc3C2C(=O)NC(C)CC)cc1OC (stereo not drawn)	-4	-1	9	-8	.	.
O=S1(=O)CCOCCN1Cc1ccc(Cl)cc1Cl	37*	-6	2	2	-18	6
CC(=C\c1ccccc1)/C=C1/SC(=S)N(CCC(=O)O)C1=O	51*	8	4	4	65*	-9
Cc1c(NC(=O)CN2C(=O)NC3(CCCC3)C2=O)c(=O)n(-c2ccccc2)n1C	36*	-15	-6	-2	-4	16
SMILES	NS3 helicase inh	ZTA counter	EBNA-1 inhibitor	core dimer inh	NS3 hel confirm	DNA FID counter	others
CC(C)(C)C(=O)C1=C(O)C(=O)N(Cc2ccccc2)C1c1ccccc1Cl (stereo not drawn)	38*	-5	5	8	15	-13
CCC1(c2ccccc2)ON(c2c(Br)cccc2Br)C1=O (stereo not drawn)	.	-26	.	.	.	.
COCCCNC(=O)c1ccccc1N(Cc1ccccc1)S(=O)(=O)c1ccccc1	-2	-1	-4	4	.	.
CSc1ccc(CN2CCCC(CNC(=O)c3ccc(F)cc3)C2)cc1 (stereo not drawn)	43*	-21	-1	-7	-11	33
CCN(Cc1ccccc1)C(=O)COc1cc(=O)n(CC)c2ccccc12	-6	-11	2	3	.	.
Cc1ccccc1-n1c(SCC(=O)c2cc(C)n(C)c2C)nnc1-c1cccnc1	0	11	-3	4	.	.
O=C1COc2ccc(S(=O)(=O)Nc3ccc(F)cc3)cc2N1	1	-9	2	-12	.	.
Nn1c(SCC(=O)NCCc2ccc(F)cc2)nnc1C1CCCCC1	.	-2	.	.	.	.
COc1ccccc1CNC(=O)CSc1ccc(C(=O)Nc2ccccc2OC)cc1[N+](=O)[O-]	4	-4	0	25	.	.
N#CC1=C(SCC(=O)c2ccccc2)NC2=C(C(=O)CCC2)C1c1ccco1 (stereo not drawn)	38*	-6	-10	-4	-10	-1
COCCN1CCN(C(=O)c2cc(COc3cncc(Cl)c3)on2)CC1	4	.	.	.	.	.
Cc1cc(C)n2nc(C(=O)Nc3ccc(S(=O)(=O)N(C)C)cc3)nc2n1	3	17	4	2	.	.
CCC1C/C(=C\c2cc(OC)c(OC)cc2OC)C(=O)/C(=C/c2cc(OC)c(OC)cc2OC)C1 (stereo not drawn)	-25	24	2	17	.	.
C=C(C(=O)Oc1ccccc1C(C)(C)C)c1ccccc1	.	2	.	.	.	.
CCCCCC(=O)Nc1nc(C)c(-c2csc(Nc3cc(OC)ccc3OC)n2)s1	39*	5	9	4	4	26
Nc1cc([N+](=O)[O-])ccc1O	44*	1	-6	-19	2	17
Clc1cccc(-c2sc(Nc3ccccc3)n[n+]2-c2ccccc2)c1Cl	69*	8	4	-12	9	20
COCCCn1c(=O)/c(=C\c2ccccc2OC(C)C)s/c1=C(/C#N)C(=O)Nc1ccc(C(=O)O)cc1	50*	0	13	24	58*	-31
Cc1cc(C(=O)CSc2nnnn2-c2ccccc2)c(C)n1-c1ccc2c(c1)OCO2	37*	9	2	15	5	-14
COc1ccc(C2Nc3ccccc3C(=O)N2Cc2ccco2)cc1COc1ccccc1F (stereo not drawn)	4	-5	3	46*	.	.
N#Cc1c(SCC(=O)Nc2ccc(Cl)cc2Cl)sc2c(O)cc(=O)[nH]c12	30	3	0	2	.	.
